The target in assay [1] is T1, Adenosine A3 (Homo sapiens, UniProt P0DMS8).
T1 sequence (P0DMS8 1-318): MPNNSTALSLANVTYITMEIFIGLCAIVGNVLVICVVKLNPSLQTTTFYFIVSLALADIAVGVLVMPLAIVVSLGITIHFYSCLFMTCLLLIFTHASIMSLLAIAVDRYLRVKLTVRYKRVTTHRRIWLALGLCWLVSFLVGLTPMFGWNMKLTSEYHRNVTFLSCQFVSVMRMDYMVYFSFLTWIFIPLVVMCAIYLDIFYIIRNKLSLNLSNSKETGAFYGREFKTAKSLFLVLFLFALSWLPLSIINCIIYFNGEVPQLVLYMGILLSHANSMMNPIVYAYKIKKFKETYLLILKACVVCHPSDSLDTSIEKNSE
The assay can be described thus: radioligand binding displacement. The settings on record: read-out: % inhibition at 10 μM. Put shortly:
(§1)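 Off-target screen by radioligand binding displacement, run per published methods with reference standards in each assay. […] Recombinant human targets were expressed in CHO-K1 cells (A3, dopamine transporter), Sf9 insect cells (α2A), CHO cells (DOP) and MDCK cells (norepinephrine transporter). IC50, where determined, came from non-linear least-squares regression.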

In assay [2] the test system is hmGluR2/hCaR*. The experiment in a line: fluorescence-based functional assay, HEK […] cells. It counts as cell-based, Homo sapiens. The settings on record: read-out: Effect; positive allosteric modulator; with 0.02 μM DCG-IV as agonist.
The target in assay [3] is Norepinephrine transporter (Homo sapiens, UniProt P23975). The experiment in a line: radioligand binding displacement. Put shortly: as §1
Sequence of Norepinephrine transporter (P23975 whole entry): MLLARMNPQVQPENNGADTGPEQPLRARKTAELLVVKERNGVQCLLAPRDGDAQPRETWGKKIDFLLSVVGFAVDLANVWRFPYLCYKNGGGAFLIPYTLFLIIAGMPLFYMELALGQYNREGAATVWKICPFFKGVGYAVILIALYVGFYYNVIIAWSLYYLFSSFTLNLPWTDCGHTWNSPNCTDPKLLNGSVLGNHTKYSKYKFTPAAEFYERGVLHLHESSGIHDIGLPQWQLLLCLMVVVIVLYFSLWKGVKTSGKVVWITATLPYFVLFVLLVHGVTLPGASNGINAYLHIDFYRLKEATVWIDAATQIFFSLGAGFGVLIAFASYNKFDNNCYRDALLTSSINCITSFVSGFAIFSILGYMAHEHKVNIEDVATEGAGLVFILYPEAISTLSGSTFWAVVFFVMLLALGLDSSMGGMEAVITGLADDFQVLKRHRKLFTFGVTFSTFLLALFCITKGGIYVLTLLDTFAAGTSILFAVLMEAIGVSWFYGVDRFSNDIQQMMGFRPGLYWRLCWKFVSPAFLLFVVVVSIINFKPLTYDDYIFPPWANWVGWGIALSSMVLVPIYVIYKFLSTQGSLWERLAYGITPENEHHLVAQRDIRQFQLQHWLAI

By inhibition is commonly meant the percentage by which the read-out fell short of the control. One may read the IC50 as the midpoint of a concentration-inhibition curve. Read a low IC50 as higher potency. As to `Cc1cc(-c2nc(CN3CCNCC3)no2)cc2c1C(=O)N(Cc1ccc(OC(F)(F)F)cc1)C2` [AZD8529, 7-methyl-5-(3-piperazin-1-ylmethyl-[1,2,4]oxadiazol-5-yl)-2-(4-trifluoromethoxybenzyl)-2,3-dihydroisoindol-1-one], the inhibition at 10 µM in assay [1] was 51%. Further, the EC50 in assay [2] is 0.285 ± 0.02 µM. The molecule also showed an IC50 in assay [3] of 4.73 µM.

The values are drawn from paper PMC4529372 (Biological psychiatry, 2015).
